Test results from the EternaBench riboswitch data.

Test system: MS2 coat protein
Experiment: apparent Kd, MS2 coat protein; higher = weaker binding; RNA-MaP array; FMN 200 µM where present
Procedure, shortened: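 Stalled E. coli RNA polymerase transcribed the designs on Illumina sequencing-chip clusters. SNAP-549-labelled MS2 coat protein was titrated from 0.7 or 1.5 nM, doubling to 3 µM, without and then with constant ligand, in 100 mM Tris-HCl pH 7.5, 80 mM KCl, 4 mM MgCl2, BSA, DTT, yeast tRNA and Tween-20. Per-cluster binding curves were fitted to green signal normalised to red-channel RNA signal and control-cluster median Fmax. The apparent Kd is the median of the filtered fits.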

[1] = designed as: ON switch for flavin mononucleotide, no ligand
[2] = ligand present: flavin mononucleotide, designed as: ON switch for flavin mononucleotide
[3] = designed as: OFF switch for flavin mononucleotide, no ligand
[4] = ligand present: flavin mononucleotide, designed as: OFF switch for flavin mononucleotide

Sequence	apparent Kd [1]	apparent Kd [2]	apparent Kd [3]	apparent Kd [4]
UCAUAUAAACAAGGAUAUCAAUUAUUUACACAUCCUACAUGAGGAUCACCCAUGUUUUAAUAUUUUGAGAAGGUGUAAUGUCGG	24 nM	29.9 nM		
CAUCUACAGGGAGGAUAUACAUGAGGAUCACCCAUGUCAUCAUACGAUCUUUCUUUUGUAUGAGUGUAGAAGGCCCAACUACCA			15.2 nM	15.2 nM
UUUAUAUUCAGAGGAUAUUAAUGUAGUAUAAUAUAAGAAGGCUGUUUGUUUUGUAAAGUUAUUAUACAUGAGGAUCACCCAUGU	18.4 nM	15.5 nM		
UCUGAUUGGUGAGGAUAUACAUAAUUUAUGACUGUAGAAGGCACAAACCUCAAGACAUGAGGAUCACCCAUGUGGUAUUUAGAU			348 nM	506 nM
UCGUGAAGGACAGGAUAUGGACAUGAGGAUCACCCAUGUACAUGGGAUUAUAUACUGAAUUUAUACUAGAAGGGUUACAUAAAU			31.7 nM	19.8 nM
ACCUUACAUGAGGAUCACCCAUGUUAGGAUAUCUCGCCUGCGCAAUCACAGCGCAGGCAGAGAAGGGACGCGGG			30.3 nM	32.1 nM
ACAUGAGGAUCACCCAUGUAUACAUAGGAUAUUGGUGAUCAGGGAUGUUUUACAGGAUAUGUCUGCGAGAAGGAUGCAAGUACU	178 nM	94.7 nM		
UUAUUACAUGAGGAUCACCCAUGUUUAGUGGUGACAGGAUAUACGAAAAAAAAAAAAAAAGUAGAAGGGUCUUAUU	503 nM	742 nM		
GGUUGGCGAGGAUAUACAUGAGGAUCACCCAUGUGGUCCUGUGGCUGGUCUUGCCUUUGUAGAAGGCGCGGGUC			105 nM	111 nM
UUUUUUGUUGUGAGGAUAUCGUAUUUUUUUUGUUACGAGAAGGCACAUGAGGAUCACCCAUGUUUUUUGAUGUU			24.8 nM	56.7 nM
UCUGGUCGAGGAUAUAUAUGACGUGCUUCGGCACGAAGAUCACAUGAGGAUCACCCAUGUAGAAGGCGACCAGA			130 nM	1160 nM
GUGCUCAUGUAAGGAUAUGCAGCCGUUUCGGCUGCAGAAGGUACUAUAAUACAUGAGGAUCACCCAUGUCUCUAUAAUUUGGUG	113 nM	239 nM		
GGUCCACGAGGAUAUCGAUUAUAGUACAUGAGGAUCACCCAUGUUGUCCAGGUUUCGUUUCGAGAAGGCGUGGGUU			88.4 nM	52.6 nM
UGAUAGGACACAGGAUAUACGUGCUAGAGAUACUAGCAAAAUUUCCUCACAUGAGGAUCACCCAUGUAGAAGGGUGUCCUAUCU			10.3 nM	135 nM
AGCGGGUGGGUAGGAUAUGGCUAUGUCUCAUUGCUAGAAGGACCAGCUGCUACAUGAGGAUCACCCAUGUCGUAGUGCACCCAG	195 nM	12.7 nM		
GCACAUGAUACAGGAUAUGUUUUGGAUUUUAUAUGCAGUUAUAAUUUUUUGACAGAAGGGUAUACAUGAGGAUCACCCAUGUGC			161 nM	75 nM
UUGAGGUCAGGAUAUGCAUGGCGGGACUUGCGUCGUGGCGUGCAGAAGGGACAUGAGGAUCACCCAUGUGGAGC			75.2 nM	211 nM
CCCAUCAGAGGAUAUACAUGAGGAUCACCCAUGUCAAUCGAACGGGAUGGGAGGUUAGGUAGAAGGUUGUGGAA			15.2 nM	16.9 nM
GCCUUAUCGGUCAGGAUAUACACCUGUUAGUUGUUGUAGAAGGGACAUGAGGAUCACCCAUGUACAUUACAUUG			23.1 nM	40.1 nM
UGAUACUAAGAGAAGGUUCAAACUACAUAUUGCAUACAUGAGGAUCACCCAUGUUGGUGAAUAAGAAAGGAUAUUUUACUGUAU			46.3 nM	34.3 nM
AAAACGGUAGGAUAUACAGUCCGUUGUCGAAUGAUGAAAAGACAUGAGGAUCACCCAUGUAGAAGGACCGAAAA			54.8 nM	125 nM
UGUAUGGACAGAGGAUAUACCGAUAGGAUCUACUAUCGAAUAAUCCUCACAUGAGGAUCACCCAUGUAGAAGGCUGUCCAUACU			21.2 nM	142 nM
GUAGCAUACCGAGGAUAUUCCCGGAAACGGAAAACAUGAGGAUCACCCAUGUGGCGAAAGCCUUGGGAGAAGGCGGAAUGCUAC	25.4 nM	19.4 nM		
